Laboratory results published in ChEMBL document CHEMBL1914304 (J Med Chem, 2011).

Experiments:
BJ = experiment: Cytotoxicity against human BJ cells after 72 hrs by luminescence assay; type: cell-based
[1] = Selectivity ratio of EC50 for human HepG2 cells to EC50 for Plasmodium falciparum
HepG2 = experiment: Cytotoxicity against human HepG2 cells after 72 hrs by luminescence assay; type: cell-based; details: hepg2, 72 h
Raji = experiment: Cytotoxicity against human Raji cells after 72 hrs by luminescence assay; type: cell-based
HEK293 = experiment: Cytotoxicity against human HEK293 cells after 72 hrs by luminescence assay; type: cell-based; details: hek293, 72 h
[2] = target: T1, Sodium channel protein type 5 subunit alpha (Homo sapiens, UniProt Q14524); experiment: Inhibition of human cloned Nav1.5 channel expressed in chinese hamster CHO cells assessed as phasic inhibition after 5 mins by patch clamp assay; type: cell-based
T1 sequence (Q14524 whole entry): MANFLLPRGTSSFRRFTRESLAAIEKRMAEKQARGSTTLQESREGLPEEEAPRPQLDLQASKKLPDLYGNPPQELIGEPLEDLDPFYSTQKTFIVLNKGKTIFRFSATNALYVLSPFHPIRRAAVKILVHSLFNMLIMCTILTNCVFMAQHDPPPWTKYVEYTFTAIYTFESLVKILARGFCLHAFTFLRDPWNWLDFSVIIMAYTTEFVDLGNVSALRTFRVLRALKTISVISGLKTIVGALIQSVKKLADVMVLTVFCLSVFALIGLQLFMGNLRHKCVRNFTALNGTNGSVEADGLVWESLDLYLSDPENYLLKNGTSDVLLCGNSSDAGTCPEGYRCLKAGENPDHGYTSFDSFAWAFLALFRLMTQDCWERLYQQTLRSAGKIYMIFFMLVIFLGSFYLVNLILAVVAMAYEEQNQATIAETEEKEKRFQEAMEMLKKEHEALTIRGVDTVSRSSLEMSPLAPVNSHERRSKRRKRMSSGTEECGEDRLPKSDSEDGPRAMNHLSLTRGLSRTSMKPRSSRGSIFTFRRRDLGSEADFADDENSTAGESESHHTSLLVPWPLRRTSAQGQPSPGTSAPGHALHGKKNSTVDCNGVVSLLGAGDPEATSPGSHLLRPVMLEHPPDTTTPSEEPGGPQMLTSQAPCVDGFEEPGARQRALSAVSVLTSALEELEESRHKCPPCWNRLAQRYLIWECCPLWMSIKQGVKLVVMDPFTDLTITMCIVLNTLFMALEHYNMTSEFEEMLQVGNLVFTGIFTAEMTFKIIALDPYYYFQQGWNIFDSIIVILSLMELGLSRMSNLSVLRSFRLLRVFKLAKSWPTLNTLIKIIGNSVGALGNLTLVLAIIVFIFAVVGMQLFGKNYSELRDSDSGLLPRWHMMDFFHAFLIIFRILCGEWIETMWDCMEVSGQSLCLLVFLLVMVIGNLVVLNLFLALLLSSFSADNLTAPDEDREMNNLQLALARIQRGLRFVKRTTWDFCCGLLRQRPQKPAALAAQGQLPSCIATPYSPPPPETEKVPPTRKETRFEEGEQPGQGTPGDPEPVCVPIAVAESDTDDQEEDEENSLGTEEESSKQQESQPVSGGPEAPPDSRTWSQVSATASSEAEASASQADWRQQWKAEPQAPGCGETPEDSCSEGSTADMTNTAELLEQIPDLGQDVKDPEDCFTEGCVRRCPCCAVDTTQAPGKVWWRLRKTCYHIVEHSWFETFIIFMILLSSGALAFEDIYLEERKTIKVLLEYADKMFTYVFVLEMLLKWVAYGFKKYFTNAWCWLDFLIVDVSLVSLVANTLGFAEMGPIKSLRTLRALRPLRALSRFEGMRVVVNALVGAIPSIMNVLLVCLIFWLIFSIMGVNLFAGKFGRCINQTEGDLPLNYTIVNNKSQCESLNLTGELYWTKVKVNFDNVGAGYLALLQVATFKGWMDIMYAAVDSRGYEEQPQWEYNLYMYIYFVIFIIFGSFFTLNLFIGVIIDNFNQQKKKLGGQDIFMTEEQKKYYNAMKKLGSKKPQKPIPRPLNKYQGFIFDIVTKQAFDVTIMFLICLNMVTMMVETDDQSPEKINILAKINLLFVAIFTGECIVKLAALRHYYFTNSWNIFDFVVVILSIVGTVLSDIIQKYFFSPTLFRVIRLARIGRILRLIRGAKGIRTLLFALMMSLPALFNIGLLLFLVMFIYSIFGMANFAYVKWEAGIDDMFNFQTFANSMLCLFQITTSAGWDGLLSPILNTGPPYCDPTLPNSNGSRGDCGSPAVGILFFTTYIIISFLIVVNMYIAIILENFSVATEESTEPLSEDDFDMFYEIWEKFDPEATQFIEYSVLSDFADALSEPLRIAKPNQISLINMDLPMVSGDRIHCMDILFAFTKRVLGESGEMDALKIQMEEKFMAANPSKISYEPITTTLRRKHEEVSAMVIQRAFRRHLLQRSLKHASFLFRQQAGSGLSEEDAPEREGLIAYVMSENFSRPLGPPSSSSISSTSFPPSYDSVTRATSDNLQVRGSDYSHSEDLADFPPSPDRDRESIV

[3] = Chemical stability in simulated gastric fluid at pH 5 over 24 hrs; type: physicochemical; details: simulated gi fluid, pH 5, 24 h
[4] = Chemical stability in simulated gastric fluid at pH 2 over 24 hrs; type: physicochemical; details: simulated gi fluid, pH 2, 24 h
[5] = target: T1, Sodium channel protein type 5 subunit alpha; experiment: Inhibition of human cloned Nav1.5 channel expressed in chinese hamster CHO cells assessed as tonic inhibition after 5 mins by patch clamp assay; type: cell-based
Plasma = experiment: Metabolic stability in mouse plasma over 24 hrs; type: ADME, cell-free
[6] = Solubility of the compound in phosphate buffered saline by UV spectrophotometry; type: physicochemical
[7] = target: Sulfonylurea receptor 2, Kir6.2 (Homo sapiens, UniProt O60706+Q14654); experiment: Inhibition of human kir6.2/SUR2A ion channel coexpressed in human HEK293 cells after 5 mins by patch clamp assay; type: cell-based
Sulfonylurea receptor 2, Kir6.2, sequence (Q14654 whole entry): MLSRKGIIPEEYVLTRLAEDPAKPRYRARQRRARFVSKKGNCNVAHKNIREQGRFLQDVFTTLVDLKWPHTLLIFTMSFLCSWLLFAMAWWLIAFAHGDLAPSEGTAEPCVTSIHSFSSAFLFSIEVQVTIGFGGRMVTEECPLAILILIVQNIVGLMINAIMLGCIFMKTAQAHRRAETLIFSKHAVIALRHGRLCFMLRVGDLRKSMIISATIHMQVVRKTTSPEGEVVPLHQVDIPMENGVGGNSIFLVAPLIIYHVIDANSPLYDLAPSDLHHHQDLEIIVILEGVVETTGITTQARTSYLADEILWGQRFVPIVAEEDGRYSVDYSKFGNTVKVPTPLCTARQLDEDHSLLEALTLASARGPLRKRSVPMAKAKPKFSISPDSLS
Sulfonylurea receptor 2, Kir6.2, sequence (O60706 whole entry): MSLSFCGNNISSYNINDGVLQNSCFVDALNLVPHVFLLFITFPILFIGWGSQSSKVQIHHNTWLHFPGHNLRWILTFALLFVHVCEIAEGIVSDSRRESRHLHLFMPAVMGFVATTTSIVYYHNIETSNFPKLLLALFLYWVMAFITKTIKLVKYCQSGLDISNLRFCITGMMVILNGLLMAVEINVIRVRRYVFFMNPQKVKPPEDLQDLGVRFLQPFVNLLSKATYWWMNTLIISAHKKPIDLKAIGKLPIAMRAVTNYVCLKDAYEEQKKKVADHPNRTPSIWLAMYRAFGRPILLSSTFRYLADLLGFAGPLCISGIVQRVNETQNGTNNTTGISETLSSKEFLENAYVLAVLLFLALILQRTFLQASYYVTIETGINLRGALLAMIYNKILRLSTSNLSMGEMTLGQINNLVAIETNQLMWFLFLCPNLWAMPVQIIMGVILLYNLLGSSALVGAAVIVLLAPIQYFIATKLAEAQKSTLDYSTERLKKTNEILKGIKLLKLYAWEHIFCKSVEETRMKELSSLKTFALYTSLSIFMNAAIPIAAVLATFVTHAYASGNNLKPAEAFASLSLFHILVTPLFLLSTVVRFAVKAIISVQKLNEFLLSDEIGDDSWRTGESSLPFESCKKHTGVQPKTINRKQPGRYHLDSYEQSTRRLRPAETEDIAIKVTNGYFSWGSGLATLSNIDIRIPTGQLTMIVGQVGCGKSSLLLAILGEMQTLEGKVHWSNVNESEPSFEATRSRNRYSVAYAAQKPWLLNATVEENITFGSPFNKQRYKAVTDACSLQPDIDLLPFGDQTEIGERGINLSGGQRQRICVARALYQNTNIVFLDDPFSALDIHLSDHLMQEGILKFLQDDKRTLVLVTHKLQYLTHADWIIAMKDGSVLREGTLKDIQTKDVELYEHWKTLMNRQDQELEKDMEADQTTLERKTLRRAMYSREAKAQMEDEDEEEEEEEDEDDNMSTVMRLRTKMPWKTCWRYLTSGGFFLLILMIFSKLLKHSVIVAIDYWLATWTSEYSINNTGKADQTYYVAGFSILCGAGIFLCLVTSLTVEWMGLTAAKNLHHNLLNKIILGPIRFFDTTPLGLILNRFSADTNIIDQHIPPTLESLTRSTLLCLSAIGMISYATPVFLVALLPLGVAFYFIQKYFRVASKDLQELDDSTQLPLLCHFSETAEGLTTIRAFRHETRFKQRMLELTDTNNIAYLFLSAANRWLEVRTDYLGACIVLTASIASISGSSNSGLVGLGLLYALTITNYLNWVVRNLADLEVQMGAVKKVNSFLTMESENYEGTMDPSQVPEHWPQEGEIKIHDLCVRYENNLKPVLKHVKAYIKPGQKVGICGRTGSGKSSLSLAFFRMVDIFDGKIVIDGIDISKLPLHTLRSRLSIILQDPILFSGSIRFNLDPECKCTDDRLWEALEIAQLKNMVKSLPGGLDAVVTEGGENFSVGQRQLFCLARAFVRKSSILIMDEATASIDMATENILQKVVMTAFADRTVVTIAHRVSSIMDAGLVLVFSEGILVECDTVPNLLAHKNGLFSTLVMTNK
Outline: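 Human KCNJ11 (Kir6.2) and SUR2A were co-expressed in HEK293 cells to give the ATP-sensitive current IKATP. The assay was run at room temperature by automated parallel patch clamp, with dose-response at 0.2, 0.6, 1.6 and 5 µM. Exposure was 5 min per concentration, with each concentration in two cells (n ≥ 2).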

[8] = target: Voltage-gated inwardly rectifying potassium channel KCNH2 (Homo sapiens, UniProt Q12809); experiment: Inhibition of human cloned ERG channel expressed in chinese hamster CHO cells after 5 mins by patch clamp assay; type: cell-based
Voltage-gated inwardly rectifying potassium channel KCNH2, sequence (Q12809 whole entry): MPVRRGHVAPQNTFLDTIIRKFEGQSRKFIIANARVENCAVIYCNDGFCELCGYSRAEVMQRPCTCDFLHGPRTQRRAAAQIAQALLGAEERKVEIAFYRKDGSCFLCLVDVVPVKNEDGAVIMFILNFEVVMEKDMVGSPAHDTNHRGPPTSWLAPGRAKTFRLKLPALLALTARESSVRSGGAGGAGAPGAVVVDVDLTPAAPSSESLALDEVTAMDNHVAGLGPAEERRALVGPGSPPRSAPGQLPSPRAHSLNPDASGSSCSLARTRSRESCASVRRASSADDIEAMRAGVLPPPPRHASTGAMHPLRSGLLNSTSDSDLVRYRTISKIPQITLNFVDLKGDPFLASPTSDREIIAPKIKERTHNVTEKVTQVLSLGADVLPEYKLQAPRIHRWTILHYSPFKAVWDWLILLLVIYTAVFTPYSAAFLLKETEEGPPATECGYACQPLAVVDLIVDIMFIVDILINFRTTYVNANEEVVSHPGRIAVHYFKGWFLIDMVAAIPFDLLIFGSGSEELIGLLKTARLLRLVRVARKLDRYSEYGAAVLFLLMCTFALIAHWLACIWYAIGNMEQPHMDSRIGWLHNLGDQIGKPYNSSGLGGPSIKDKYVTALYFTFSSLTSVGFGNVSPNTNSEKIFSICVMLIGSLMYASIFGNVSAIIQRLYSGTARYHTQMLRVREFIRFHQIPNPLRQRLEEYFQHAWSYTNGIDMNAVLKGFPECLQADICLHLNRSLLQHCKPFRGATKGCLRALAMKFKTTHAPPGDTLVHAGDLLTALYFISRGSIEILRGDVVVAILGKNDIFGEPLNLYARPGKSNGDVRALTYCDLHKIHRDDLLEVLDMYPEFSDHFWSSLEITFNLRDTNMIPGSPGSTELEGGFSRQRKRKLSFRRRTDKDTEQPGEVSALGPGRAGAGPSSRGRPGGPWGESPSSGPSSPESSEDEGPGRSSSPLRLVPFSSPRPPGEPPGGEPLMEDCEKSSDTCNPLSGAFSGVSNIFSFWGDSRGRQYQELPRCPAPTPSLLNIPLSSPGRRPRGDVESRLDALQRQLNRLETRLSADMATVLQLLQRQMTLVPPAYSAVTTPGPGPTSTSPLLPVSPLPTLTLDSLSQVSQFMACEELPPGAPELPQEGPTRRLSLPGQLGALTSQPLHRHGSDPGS

Plasmodium falciparum [9] = experiment: Antimalarial activity against erythrocytic stage of chloroquine-resistant Plasmodium falciparum K1 after 72 hrs by spectrophotometry; type: functional, organism-based; details: K1, 72 h
Plasmodium falciparum [10] = experiment: Antimalarial activity against erythrocytic stage of chloroquine-sensitive Plasmodium falciparum 3D7 after 72 hrs by spectrophotometry; type: functional, organism-based; details: 3D7, 72 h
hERG = experiment: Therapeutic index, ratio of IC50 for human ERG expressed in CHO cells to EC50 for chloroquine-resistant Plasmodium falciparum K1; type: cell-based; details: hamster, CHO cells expressing human ERG; read-out: Ratio IC50/EC50

## CC(C)(C)NCC(O)COc1ccccc1C(=O)CCc1ccccc1.Cl (racemic)
BJ
  Activity: Non-toxic
[1]
  selectivity ratio: > 10
HepG2
  Activity: Non-toxic
Raji
  Activity: Non-toxic
HEK293
  Activity: Non-toxic

## Cl.O=C(CCc1ccccc1)c1ccccc1OCC1CO1 (racemic)
BJ
  Activity: Non-toxic
[1]
  selectivity ratio: > 10
HepG2
  Activity: Non-toxic
Raji
  Activity: Non-toxic
HEK293
  Activity: Non-toxic

## Cl.O=C(CCc1ccccc1)c1cc(F)ccc1OCC1CO1 (racemic)
BJ
  Activity: Non-toxic
[1]
  selectivity ratio: > 10
HepG2
  Activity: Non-toxic
Raji
  Activity: Non-toxic
HEK293
  Activity: Non-toxic

## Cl.O=C(CCc1ccc(F)cc1)c1ccccc1OCC1CO1 (racemic)
BJ
  Activity: Non-toxic
[1]
  selectivity ratio: > 10
HepG2
  Activity: Non-toxic
Raji
  Activity: Non-toxic
HEK293
  Activity: Non-toxic

## Cl.O=C(CCc1ccc(F)cc1)c1cc(F)ccc1OCC1CO1 (racemic)
BJ
  Activity: Non-toxic
[1]
  selectivity ratio: > 10
HepG2
  Activity: Non-toxic
Raji
  Activity: Non-toxic
HEK293
  Activity: Non-toxic

## Cl.O=C(CCc1ccccc1)c1ccccc1OCC(O)CNCc1ccccc1 (racemic)
BJ
  Activity: Non-toxic
[1]
  selectivity ratio: > 10
HepG2
  Activity: Non-toxic
Raji
  Activity: Non-toxic
HEK293
  Activity: Non-toxic

## Cl.O=C(CCc1ccccc1)c1ccccc1OCC(O)CN(Cc1ccccc1)c1ccccc1 (racemic)
BJ
  Activity: Non-toxic
[1]
  selectivity ratio: > 10
HepG2
  Activity: Non-toxic
Raji
  Activity: Non-toxic
HEK293
  Activity: Non-toxic

## Cl.O=C(CCc1ccccc1)c1ccccc1OCC(O)CN1CCC(c2ccccc2)CC1 (racemic)
[2]
  IC50: > 5 µM
BJ
  Activity: Non-toxic
[3]
  Stability: Stable
[4]
  Stability: Stable
HepG2
  Activity: Non-toxic
[5]
  IC50: > 5 µM
Plasma
  Stability: Stable
Raji
  Activity: Non-toxic
[6]
  solubility: 7.27 µM
[7]
  IC50: > 5 µM
HEK293
  Activity: Non-toxic

## Cc1ccc(N2CCN(CC(O)COc3ccccc3C(=O)CCc3ccccc3)CC2)cc1.Cl (racemic)
[2]
  IC50: > 5 µM
BJ
  Activity: Non-toxic
[8]
  IC50: 4.31 µM
HepG2
  Activity: Non-toxic
[5]
  IC50: > 5 µM
Raji
  Activity: Non-toxic
[7]
  IC50: > 5 µM
HEK293
  Activity: Non-toxic

## Cl.O=C(CCc1ccccc1)c1ccccc1OCC(O)CN1CCN(C(c2ccccc2)c2ccccc2)CC1 (racemic)
Plasmodium falciparum [9]
  EC50: 0.1 µM
Plasmodium falciparum [10]
  EC50: 0.06 µM
BJ
  Activity: Non-toxic
[3]
  Stability: Stable
[8]
  IC50: 2.6 µM
[1]
  selectivity ratio: > 10
[4]
  Stability: Stable
hERG
  selectivity ratio: 26
HepG2
  Activity: Non-toxic
Plasma
  Stability: Stable
Raji
  Activity: Non-toxic
[6]
  solubility: 0.2 µM
HEK293
  Activity: Non-toxic

## Cl.O=C(CCc1ccc(F)cc1)c1ccccc1OCC(O)CN1CCN(C(c2ccccc2)c2ccccc2)CC1 (racemic)
Plasmodium falciparum [9]
  EC50: < 0.1 µM
Plasmodium falciparum [10]
  EC50: < 0.1 µM
BJ
  Activity: Non-toxic
[1]
  selectivity ratio: > 10
HepG2
  Activity: Non-toxic
Raji
  Activity: Non-toxic
HEK293
  Activity: Non-toxic

## Cl.O=C(CCc1ccccc1)c1cc(F)ccc1OCC(O)CN1CCN(C(c2ccccc2)c2ccccc2)CC1 (racemic)
[2]
  IC50: > 5 µM
BJ
  Activity: Non-toxic
[3]
  Stability: Stable
[4]
  Stability: Stable
HepG2
  Activity: Non-toxic
[5]
  IC50: > 5 µM
Plasma
  Stability: Stable
Raji
  Activity: Non-toxic
[6]
  solubility: 0.11 µM
[7]
  IC50: > 5 µM
HEK293
  Activity: Non-toxic
